# Test results: ChEMBL document CHEMBL2057112, “Enamino-oxindole HIV protease inhibitors” (Bioorg Med Chem Lett, 2012)
# Test system: Human immunodeficiency virus 1
# Experiment: Antiviral activity against Human immunodeficiency virus 1 HXB2 expressing protease M9 mutant infected in human MT4 cells after 5 days by MTT assay
# Format: functional, organism-based
# Conditions: Human immunodeficiency virus 1, HXB2, MT4, 120 h
row,Compound,IC50
1,Cc1nc(CNC=C2C(=O)Nc3ccc(S(=O)(=O)N(CC(C)C)C[C@@H](O)[C@H](Cc4ccccc4)NC(=O)O[C@H]4CO[C@H]5OCC[C@H]54)cc32)cs1 (mixture of isomers),30 nM
2,CC(C)CN(C[C@@H](O)[C@H](Cc1ccccc1)NC(=O)O[C@H]1CO[C@H]2OCC[C@H]21)S(=O)(=O)c1ccc2c(c1)C(=CNCc1ccncc1)C(=O)N2 (mixture of isomers),220 nM
3,CC(C)CN(C[C@@H](O)[C@H](Cc1ccccc1)NC(=O)O[C@H]1CO[C@H]2OCC[C@H]21)S(=O)(=O)c1ccc2c(c1)C(=CNCC1CCCCC1)C(=O)N2 (mixture of isomers),9 nM
4,CCN(C=C1C(=O)Nc2ccc(S(=O)(=O)N(CC(C)C)C[C@@H](O)[C@H](Cc3ccccc3)NC(=O)O[C@H]3CO[C@H]4OCC[C@H]43)cc21)CC (mixture of isomers),21 nM

# Test system: Human immunodeficiency virus 1
# Experiment: Antiviral activity against Human immunodeficiency virus 1 HXB2 expressing protease M3 mutant infected in human MT4 cells after 5 days by MTT assay
# Format: functional, organism-based
# Conditions: Human immunodeficiency virus 1, HXB2, MT4, 120 h
# How it was run: (§1)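 MT-4 cells (AIDS Research and Reference Reagent Program) exposed to 50% tissue culture infective doses (TCID₅₀) of virus with various concentrations of test compound for 5 days. MTT solution then added and absorbance measured. Mutant strains carry 10–17 resistance mutations with phenotypic resistance to marketed PIs; all include I84V except M7. IC₅₀ reported.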
row,Compound,IC50
1,CC(C)CN(C[C@@H](O)[C@H](Cc1ccccc1)NC(=O)O[C@H]1CO[C@H]2OCC[C@H]21)S(=O)(=O)c1ccc2c(c1)C(=CNCC1CCCCC1)C(=O)N2 (mixture of isomers),21 nM

# Test system: not listed separately
# Experiment: Inhibition of wild type Human immunodeficiency virus protease expressed in Escherichia coli using ArgGlu(EDANS)SerGlnAsnTyrProIleValGlnLys(DABCYL)Arg as substrate preincubated with compound for 0.5 to 1 min measured by fluorometric analysis at pH 6.5
# Conditions: not given
row,Compound,Ki
1,CC(C)CN(C[C@@H](O)[C@H](Cc1ccccc1)NC(=O)O[C@H]1CO[C@H]2OCC[C@H]21)S(=O)(=O)c1ccc2c(c1)C(=CNCCN(C)C)C(=O)N2 (mixture of isomers),< 0.1 nM
2,CC(C)CN(C[C@@H](O)[C@H](Cc1ccccc1)NC(=O)O[C@H]1CO[C@H]2OCC[C@H]21)S(=O)(=O)c1ccc2c(c1)C(=CNCc1nc3ccccc3[nH]1)C(=O)N2 (mixture of isomers),< 0.1 nM
3,Cc1nc(CNC=C2C(=O)Nc3ccc(S(=O)(=O)N(CC(C)C)C[C@@H](O)[C@H](Cc4ccccc4)NC(=O)O[C@H]4CO[C@H]5OCC[C@H]54)cc32)cs1 (mixture of isomers),< 0.1 nM
4,CC(C)CN(C[C@@H](O)[C@H](Cc1ccccc1)NC(=O)O[C@H]1CO[C@H]2OCC[C@H]21)S(=O)(=O)c1ccc2c(c1)C(=CNCc1ccncc1)C(=O)N2 (mixture of isomers),< 0.1 nM
5,CC(C)CN(C[C@@H](O)[C@H](Cc1ccccc1)NC(=O)O[C@H]1CO[C@H]2OCC[C@H]21)S(=O)(=O)c1ccc2c(c1)C(=CNCC1CCCCC1)C(=O)N2 (mixture of isomers),< 0.1 nM
6,CCN(C=C1C(=O)Nc2ccc(S(=O)(=O)N(CC(C)C)C[C@@H](O)[C@H](Cc3ccccc3)NC(=O)O[C@H]3CO[C@H]4OCC[C@H]43)cc21)CC (mixture of isomers),< 0.1 nM

# Test system: Human immunodeficiency virus 1
# Experiment: Antiviral activity against Human immunodeficiency virus 1 HXB2 expressing protease M6 mutant infected in human MT4 cells after 5 days by MTT assay
# Format: functional, organism-based
# Conditions: Human immunodeficiency virus 1, HXB2, MT4, 120 h
# How it was run: as §1
row,Compound,IC50
1,CC(C)CN(C[C@@H](O)[C@H](Cc1ccccc1)NC(=O)O[C@H]1CO[C@H]2OCC[C@H]21)S(=O)(=O)c1ccc2c(c1)C(=CNCC1CCCCC1)C(=O)N2 (mixture of isomers),25 nM

# Test system: Human immunodeficiency virus 1
# Experiment: Antiviral activity against Human immunodeficiency virus 1 HXB2 expressing protease M8 mutant infected in human MT4 cells after 5 days by MTT assay
# Format: functional, organism-based
# Conditions: Human immunodeficiency virus 1, HXB2, MT4, 120 h
row,Compound,IC50
1,Cc1nc(CNC=C2C(=O)Nc3ccc(S(=O)(=O)N(CC(C)C)C[C@@H](O)[C@H](Cc4ccccc4)NC(=O)O[C@H]4CO[C@H]5OCC[C@H]54)cc32)cs1 (mixture of isomers),40 nM
2,CC(C)CN(C[C@@H](O)[C@H](Cc1ccccc1)NC(=O)O[C@H]1CO[C@H]2OCC[C@H]21)S(=O)(=O)c1ccc2c(c1)C(=CNCc1ccncc1)C(=O)N2 (mixture of isomers),270 nM
3,CC(C)CN(C[C@@H](O)[C@H](Cc1ccccc1)NC(=O)O[C@H]1CO[C@H]2OCC[C@H]21)S(=O)(=O)c1ccc2c(c1)C(=CNCC1CCCCC1)C(=O)N2 (mixture of isomers),27 nM
4,CCN(C=C1C(=O)Nc2ccc(S(=O)(=O)N(CC(C)C)C[C@@H](O)[C@H](Cc3ccccc3)NC(=O)O[C@H]3CO[C@H]4OCC[C@H]43)cc21)CC (mixture of isomers),40 nM

# Test system: Human immunodeficiency virus 1
# Experiment: Antiviral activity against Human immunodeficiency virus 1 HXB2 expressing wild type protease infected in human MT4 cells after 5 days by MTT assay
# Format: functional, organism-based
# Conditions: Human immunodeficiency virus 1, HXB2, MT4, 120 h
row,Compound,IC50
1,CC(C)CN(C[C@@H](O)[C@H](Cc1ccccc1)NC(=O)O[C@H]1CO[C@H]2OCC[C@H]21)S(=O)(=O)c1ccc2c(c1)C(=CNCCN(C)C)C(=O)N2 (mixture of isomers),> 400 nM
2,CC(C)CN(C[C@@H](O)[C@H](Cc1ccccc1)NC(=O)O[C@H]1CO[C@H]2OCC[C@H]21)S(=O)(=O)c1ccc2c(c1)C(=CNCc1nc3ccccc3[nH]1)C(=O)N2 (mixture of isomers),> 400 nM
3,Cc1nc(CNC=C2C(=O)Nc3ccc(S(=O)(=O)N(CC(C)C)C[C@@H](O)[C@H](Cc4ccccc4)NC(=O)O[C@H]4CO[C@H]5OCC[C@H]54)cc32)cs1 (mixture of isomers),45 nM
4,CC(C)CN(C[C@@H](O)[C@H](Cc1ccccc1)NC(=O)O[C@H]1CO[C@H]2OCC[C@H]21)S(=O)(=O)c1ccc2c(c1)C(=CNCc1ccncc1)C(=O)N2 (mixture of isomers),300 nM
5,CC(C)CN(C[C@@H](O)[C@H](Cc1ccccc1)NC(=O)O[C@H]1CO[C@H]2OCC[C@H]21)S(=O)(=O)c1ccc2c(c1)C(=CNCC1CCCCC1)C(=O)N2 (mixture of isomers),9.7 nM
6,CCN(C=C1C(=O)Nc2ccc(S(=O)(=O)N(CC(C)C)C[C@@H](O)[C@H](Cc3ccccc3)NC(=O)O[C@H]3CO[C@H]4OCC[C@H]43)cc21)CC (mixture of isomers),38 nM

# Test system: Human immunodeficiency virus 1
# Experiment: Antiviral activity against Human immunodeficiency virus 1 HXB2 expressing protease M4 mutant infected in human MT4 cells after 5 days by MTT assay
# Format: functional, organism-based
# Conditions: Human immunodeficiency virus 1, HXB2, MT4, 120 h
# How it was run: as §1
row,Compound,IC50
1,CC(C)CN(C[C@@H](O)[C@H](Cc1ccccc1)NC(=O)O[C@H]1CO[C@H]2OCC[C@H]21)S(=O)(=O)c1ccc2c(c1)C(=CNCC1CCCCC1)C(=O)N2 (mixture of isomers),30 nM

# Test system: not listed separately
# Experiment: Inhibition of Human immunodeficiency virus protease M8 mutant expressed in Escherichia coli using ArgGlu(EDANS)SerGlnAsnTyrProIleValGlnLys(DABCYL)Arg as substrate preincubated with compound for 0.5 to 1 min measured by fluorometric analysis at pH 6.5
# Conditions: not given
row,Compound,Ki
1,CC(C)CN(C[C@@H](O)[C@H](Cc1ccccc1)NC(=O)O[C@H]1CO[C@H]2OCC[C@H]21)S(=O)(=O)c1ccc2c(c1)C(=CNCCN(C)C)C(=O)N2 (mixture of isomers),0.57 nM
2,CC(C)CN(C[C@@H](O)[C@H](Cc1ccccc1)NC(=O)O[C@H]1CO[C@H]2OCC[C@H]21)S(=O)(=O)c1ccc2c(c1)C(=CNCC1CCCCC1)C(=O)N2 (mixture of isomers),0.16 nM

# Test system: not listed separately
# Experiment: Inhibition of Human immunodeficiency virus protease M9 mutant expressed in Escherichia coli using ArgGlu(EDANS)SerGlnAsnTyrProIleValGlnLys(DABCYL)Arg as substrate preincubated with compound for 0.5 to 1 min measured by fluorometric analysis at pH 6.5
# Conditions: not given
row,Compound,Ki
1,CC(C)CN(C[C@@H](O)[C@H](Cc1ccccc1)NC(=O)O[C@H]1CO[C@H]2OCC[C@H]21)S(=O)(=O)c1ccc2c(c1)C(=CNCCN(C)C)C(=O)N2 (mixture of isomers),< 0.3 nM
2,CC(C)CN(C[C@@H](O)[C@H](Cc1ccccc1)NC(=O)O[C@H]1CO[C@H]2OCC[C@H]21)S(=O)(=O)c1ccc2c(c1)C(=CNCc1nc3ccccc3[nH]1)C(=O)N2 (mixture of isomers),< 0.3 nM
3,Cc1nc(CNC=C2C(=O)Nc3ccc(S(=O)(=O)N(CC(C)C)C[C@@H](O)[C@H](Cc4ccccc4)NC(=O)O[C@H]4CO[C@H]5OCC[C@H]54)cc32)cs1 (mixture of isomers),< 0.3 nM
4,CC(C)CN(C[C@@H](O)[C@H](Cc1ccccc1)NC(=O)O[C@H]1CO[C@H]2OCC[C@H]21)S(=O)(=O)c1ccc2c(c1)C(=CNCc1ccncc1)C(=O)N2 (mixture of isomers),< 0.3 nM
5,CC(C)CN(C[C@@H](O)[C@H](Cc1ccccc1)NC(=O)O[C@H]1CO[C@H]2OCC[C@H]21)S(=O)(=O)c1ccc2c(c1)C(=CNCC1CCCCC1)C(=O)N2 (mixture of isomers),< 0.3 nM
6,CCN(C=C1C(=O)Nc2ccc(S(=O)(=O)N(CC(C)C)C[C@@H](O)[C@H](Cc3ccccc3)NC(=O)O[C@H]3CO[C@H]4OCC[C@H]43)cc21)CC (mixture of isomers),< 0.3 nM

# Test system: Human immunodeficiency virus 1
# Experiment: Antiviral activity against Human immunodeficiency virus 1 HXB2 expressing protease M10 mutant infected in human MT4 cells after 5 days by MTT assay
# Format: functional, organism-based
# Conditions: Human immunodeficiency virus 1, HXB2, MT4, 120 h
row,Compound,IC50
1,Cc1nc(CNC=C2C(=O)Nc3ccc(S(=O)(=O)N(CC(C)C)C[C@@H](O)[C@H](Cc4ccccc4)NC(=O)O[C@H]4CO[C@H]5OCC[C@H]54)cc32)cs1 (mixture of isomers),29 nM
2,CC(C)CN(C[C@@H](O)[C@H](Cc1ccccc1)NC(=O)O[C@H]1CO[C@H]2OCC[C@H]21)S(=O)(=O)c1ccc2c(c1)C(=CNCc1ccncc1)C(=O)N2 (mixture of isomers),110 nM
3,CC(C)CN(C[C@@H](O)[C@H](Cc1ccccc1)NC(=O)O[C@H]1CO[C@H]2OCC[C@H]21)S(=O)(=O)c1ccc2c(c1)C(=CNCC1CCCCC1)C(=O)N2 (mixture of isomers),40 nM
4,CCN(C=C1C(=O)Nc2ccc(S(=O)(=O)N(CC(C)C)C[C@@H](O)[C@H](Cc3ccccc3)NC(=O)O[C@H]3CO[C@H]4OCC[C@H]43)cc21)CC (mixture of isomers),41 nM

# Test system: Human immunodeficiency virus 1
# Experiment: Antiviral activity against Human immunodeficiency virus 1 HXB2 expressing protease M5 mutant infected in human MT4 cells after 5 days by MTT assay
# Format: functional, organism-based
# Conditions: Human immunodeficiency virus 1, HXB2, MT4, 120 h
# How it was run: as §1
row,Compound,IC50
1,CC(C)CN(C[C@@H](O)[C@H](Cc1ccccc1)NC(=O)O[C@H]1CO[C@H]2OCC[C@H]21)S(=O)(=O)c1ccc2c(c1)C(=CNCC1CCCCC1)C(=O)N2 (mixture of isomers),18 nM

# Test system: not listed separately
# Experiment: Inhibition of Human immunodeficiency virus protease M10 mutant expressed in Escherichia coli using ArgGlu(EDANS)SerGlnAsnTyrProIleValGlnLys(DABCYL)Arg as substrate preincubated with compound for 0.5 to 1 min measured by fluorometric analysis at pH 6.5
# Conditions: not given
row,Compound,Ki
1,CC(C)CN(C[C@@H](O)[C@H](Cc1ccccc1)NC(=O)O[C@H]1CO[C@H]2OCC[C@H]21)S(=O)(=O)c1ccc2c(c1)C(=CNCCN(C)C)C(=O)N2 (mixture of isomers),1.7 nM
2,CC(C)CN(C[C@@H](O)[C@H](Cc1ccccc1)NC(=O)O[C@H]1CO[C@H]2OCC[C@H]21)S(=O)(=O)c1ccc2c(c1)C(=CNCc1nc3ccccc3[nH]1)C(=O)N2 (mixture of isomers),< 1 nM
3,Cc1nc(CNC=C2C(=O)Nc3ccc(S(=O)(=O)N(CC(C)C)C[C@@H](O)[C@H](Cc4ccccc4)NC(=O)O[C@H]4CO[C@H]5OCC[C@H]54)cc32)cs1 (mixture of isomers),< 1 nM
4,CC(C)CN(C[C@@H](O)[C@H](Cc1ccccc1)NC(=O)O[C@H]1CO[C@H]2OCC[C@H]21)S(=O)(=O)c1ccc2c(c1)C(=CNCc1ccncc1)C(=O)N2 (mixture of isomers),< 1 nM
5,CC(C)CN(C[C@@H](O)[C@H](Cc1ccccc1)NC(=O)O[C@H]1CO[C@H]2OCC[C@H]21)S(=O)(=O)c1ccc2c(c1)C(=CNCC1CCCCC1)C(=O)N2 (mixture of isomers),< 1 nM
6,CCN(C=C1C(=O)Nc2ccc(S(=O)(=O)N(CC(C)C)C[C@@H](O)[C@H](Cc3ccccc3)NC(=O)O[C@H]3CO[C@H]4OCC[C@H]43)cc21)CC (mixture of isomers),< 1 nM
